# From ChEMBL document CHEMBL4251654, “Structure-based design of human immuno- and constitutive proteasomes inhibitors” (Eur J Med Chem, 2018)
# Active and inactive are the calls of the source. No cut-off for these calls is given here.
# Tests used:
# Caco-2 = test: Cytotoxicity against human Caco2 cells assessed as reduction in cell viability after 48 hrs by Hoechst 33342 staining based HCS assay; format: functional; conditions: Homo sapiens, Caco-2, 48 h; read-out: EC50
# Outline: (§1)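 Cells were grown at 37 °C, 5% CO2 in medium with 10% FBS, 1% penicillin-streptomycin, 2 mM glutamine: DMEM for HuH7, MDA-MB-231 and fibroblasts, EMEM for Caco2, McCoy's for HCT116, RPMI for PC3 and NCI-H727. 4000 cells/well were seeded and dosed 24 h later at 0.1-25 μM final, from DMSO stocks. After 48 h they were fixed in ethanol/acetic acid and Hoechst-stained nuclei were counted by imaging. Survival is relative to DMSO. EC50 came from dose-response curves.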
# HCT-116 = test: Cytotoxicity against human HCT116 cells assessed as reduction in cell viability after 48 hrs by Hoechst 33342 staining based HCS assay; format: functional; conditions: Homo sapiens, HCT-116, 48 h; read-out: EC50; outline: as §1
# Fibroblast = test: Cytotoxicity against human fibroblasts assessed as reduction in cell viability after 48 hrs by Hoechst 33342 staining based HCS assay; outline: as §1
# PC-3 = test: Cytotoxicity against human PC3 cells assessed as reduction in cell viability after 48 hrs by Hoechst 33342 staining based HCS assay; format: functional; conditions: Homo sapiens, PC-3, 48 h; read-out: EC50; outline: as §1
# Huh-7 = test: Cytotoxicity against human HuH7 cells assessed as reduction in cell viability after 48 hrs by Hoechst 33342 staining based HCS assay; format: functional; conditions: Homo sapiens, Huh-7, 48 h; read-out: EC50; outline: as §1
# MCF7 = test: Cytotoxicity against human MCF7 cells assessed as reduction in cell viability after 48 hrs by Hoechst 33342 staining based HCS assay; format: functional; conditions: Homo sapiens, MCF7, 48 h; read-out: EC50
# [1] = target: T1, Proteasome component C5 (Homo sapiens) (UniProt P20618); test: Inhibition of human 20S constitutive proteasome beta-1 at 50 uM using Z-LLE-betaNA as substrate incubated for 15 mins measured for 45 mins by fluorescence assay relative to control
# T1 sequence (whole entry): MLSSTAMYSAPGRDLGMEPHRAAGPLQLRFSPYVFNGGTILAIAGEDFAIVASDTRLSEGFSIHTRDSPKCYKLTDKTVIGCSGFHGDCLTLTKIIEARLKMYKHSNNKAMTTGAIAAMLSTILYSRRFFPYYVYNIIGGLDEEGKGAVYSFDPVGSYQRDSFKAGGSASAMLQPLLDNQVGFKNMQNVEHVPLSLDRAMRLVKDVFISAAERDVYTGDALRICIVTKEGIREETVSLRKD
# Outline: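 Human 20S constitutive proteasome, 0.3 nM, was preincubated 15 min with compound (0.001-50 μM) in pH 8 Tris-HCl 20 mM, 10% glycerol, 0.01% SDS, 2% DMSO. Z-LLE-βNA at 50 μM was added. βNA fluorescence (ex 340/em 404 nm) was monitored 45 min at 37 °C against an untreated control.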
# MDA-MB-231 = test: Cytotoxicity against human MDA-MB-231 cells assessed as reduction in cell viability after 48 hrs by Hoechst 33342 staining based HCS assay; format: functional; conditions: Homo sapiens, MDA-MB-231, 48 h; read-out: EC50; outline: as §1
# [2] = target: Proteasome Macropain subunit (Homo sapiens) (UniProt P49721); test: Inhibition of human 20S constitutive proteasome beta-2 at 50 uM using BocLRR-AMC as substrate incubated for 15 mins measured for 45 mins by fluorescence assay relative to control
# Outline: (§2)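 Purified human 20S proteasome (cCP or iCP), 0.3 nM, preincubated 15 min with compound (0.001-50 μM) in pH 8 buffer of 20 mM Tris-HCl, 10% glycerol, 0.005% Triton X-100, 2% DMSO. Then Boc-LRR-AMC at 50 μM was added. AMC fluorescence (ex 360/em 460 nm) was followed 45 min at 37 °C. Activity is relative to an untreated control.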
# [3] = target: T2, Proteasome Macropain subunit MB1 (Homo sapiens) (UniProt P28074); test: Inhibition of human 20S constitutive proteasome beta-5 at 50 uM using Suc-LLVY-AMC as substrate incubated for 15 mins measured for 45 mins by fluorescence assay relative to control
# T2 sequence (whole entry): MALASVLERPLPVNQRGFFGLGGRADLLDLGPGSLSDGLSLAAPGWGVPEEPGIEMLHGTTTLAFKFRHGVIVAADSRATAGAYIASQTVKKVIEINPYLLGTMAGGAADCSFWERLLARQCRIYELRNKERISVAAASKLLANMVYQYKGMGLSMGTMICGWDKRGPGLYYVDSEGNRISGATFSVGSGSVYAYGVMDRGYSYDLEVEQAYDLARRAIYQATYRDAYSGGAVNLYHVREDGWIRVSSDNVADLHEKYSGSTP
# Outline: (§3)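 Human 20S cCP or iCP (0.3 nM) was exposed to compound (0.001-50 μM) for 15 min in pH 8 buffer of 20 mM Tris-HCl, 10% glycerol, 0.01% SDS, 2% DMSO. Suc-LLVY-AMC at 20 μM followed. Fluorescence (ex 360/em 460 nm) was read 45 min at 37 °C versus untreated enzyme.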
# [4] = target: T3, Proteasome subunit beta type-8 (Homo sapiens) (UniProt P28062); test: Inhibition of human 20S immunoproteasome beta-5 at 50 uM using Suc-LLVY-AMC as substrate incubated for 15 mins measured for 45 mins by fluorescence assay relative to control; outline: as §3
# T3 sequence (whole entry): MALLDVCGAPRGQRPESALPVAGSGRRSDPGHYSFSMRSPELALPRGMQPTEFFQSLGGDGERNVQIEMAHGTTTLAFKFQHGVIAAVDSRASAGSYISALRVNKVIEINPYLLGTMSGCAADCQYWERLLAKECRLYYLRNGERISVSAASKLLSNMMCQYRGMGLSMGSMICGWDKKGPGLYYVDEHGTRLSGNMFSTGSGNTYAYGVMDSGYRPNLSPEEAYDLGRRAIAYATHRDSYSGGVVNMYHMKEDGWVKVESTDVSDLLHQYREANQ
# [5] = target: T4, Proteasome subunit beta type-9 (Homo sapiens) (UniProt P28065); test: Inhibition of human 20S immunoproteasome beta-1 at 50 uM using Ac-PAL-AMC as substrate incubated for 15 mins measured for 45 mins by fluorescence assay relative to control
# T4 sequence (whole entry): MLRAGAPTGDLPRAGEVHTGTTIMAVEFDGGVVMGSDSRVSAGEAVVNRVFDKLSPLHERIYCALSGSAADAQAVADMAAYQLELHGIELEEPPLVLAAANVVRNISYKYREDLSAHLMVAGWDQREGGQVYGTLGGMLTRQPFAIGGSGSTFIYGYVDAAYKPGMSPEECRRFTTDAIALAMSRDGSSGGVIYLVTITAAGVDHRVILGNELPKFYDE
# Outline: (§4)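 Human 20S immunoproteasome (0.3 nM) was given 15 min with compound (0.001-50 μM) in pH 8 buffer of 20 mM Tris-HCl, 10% glycerol, 0.01% SDS, 2% DMSO. Ac-PAL-AMC at 50 μM was the substrate. Fluorescence (ex 360/em 460 nm) was followed 45 min at 37 °C relative to control.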
# NCI-H727 = test: Cytotoxicity against human NCI-H727 cells assessed as reduction in cell viability after 48 hrs by Hoechst 33342 staining based HCS assay; format: functional; conditions: Homo sapiens, NCI-H727, 48 h; read-out: EC50; outline: as §1
# [6] = target: T5, Proteasome subunit beta type-10 (Homo sapiens) (UniProt P40306); test: Inhibition of human 20S immunoproteasome beta-2 at 50 uM using BocLRR-AMC as substrate incubated for 15 mins measured for 45 mins by fluorescence assay relative to control
# T5 sequence (whole entry): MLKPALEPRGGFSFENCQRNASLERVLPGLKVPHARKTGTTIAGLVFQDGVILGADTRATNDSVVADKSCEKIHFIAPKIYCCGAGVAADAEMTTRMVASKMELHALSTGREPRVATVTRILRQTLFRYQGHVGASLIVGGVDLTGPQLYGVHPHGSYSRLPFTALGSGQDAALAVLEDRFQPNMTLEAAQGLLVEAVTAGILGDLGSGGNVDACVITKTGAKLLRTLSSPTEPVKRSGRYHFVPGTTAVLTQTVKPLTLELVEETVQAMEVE
# [7] = tested on: 20S immunoproteasome β5i (Homo sapiens); test: Inhibition of human 20S immunoproteasome beta-5 at 50 uM
# [8] = tested on: 20S proteasome β5 (Homo sapiens); test: Inhibition of human 20S constitutive proteasome beta-5 at 50 uM
# [9] = tested on: 20S immunoproteasome β5i (Homo sapiens); test: Inhibition of human 20S immunoproteasome beta-5
# [10] = tested on: 20S proteasome β5 (Homo sapiens); test: Inhibition of human 20S constitutive proteasome beta-5
# [11] = target: T6, Proteasome subunit beta type-10 (Homo sapiens, UniProt P40306); test: Inhibition of human 20S immunoproteasome beta-2 using BocLRR-AMC as substrate incubated for 15 mins measured for 45 mins by fluorescence assay
# T6 sequence (P40306 whole entry): T5 sequence (whole entry)
# [12] = target: T7, Proteasome subunit beta type-9 (Homo sapiens, UniProt P28065); test: Inhibition of human 20S immunoproteasome beta-1 using Ac-PAL-AMC as substrate incubated for 15 mins measured for 45 mins by fluorescence assay; outline: as §4
# T7 sequence (P28065 whole entry): T4 sequence (whole entry)
# [13] = target: T5, Proteasome subunit beta type-10 (Homo sapiens); test: Activation of human 20S immunoproteasome beta-2 at 50 uM using BocLRR-AMC as substrate incubated for 15 mins measured for 45 mins by fluorescence assay relative to control; outline: as §2
# [14] = target: T8, Proteasome subunit beta type-8 (Homo sapiens, UniProt P28062); test: Inhibition of human 20S immunoproteasome beta-5 using Suc-LLVY-AMC as substrate incubated for 15 mins measured for 45 mins by fluorescence assay; outline: as §3
# T8 sequence (P28062 whole entry): T3 sequence (whole entry)
# [15] = target: T9, Proteasome Macropain subunit MB1 (Homo sapiens, UniProt P28074); test: Inhibition of human 20S constitutive proteasome beta-5 using Suc-LLVY-AMC as substrate incubated for 15 mins measured for 45 mins by fluorescence assay; outline: as §3
# T9 sequence (P28074 whole entry): T2 sequence (whole entry)
# Sequence of Proteasome Macropain subunit (Homo sapiens) (P49721 whole entry): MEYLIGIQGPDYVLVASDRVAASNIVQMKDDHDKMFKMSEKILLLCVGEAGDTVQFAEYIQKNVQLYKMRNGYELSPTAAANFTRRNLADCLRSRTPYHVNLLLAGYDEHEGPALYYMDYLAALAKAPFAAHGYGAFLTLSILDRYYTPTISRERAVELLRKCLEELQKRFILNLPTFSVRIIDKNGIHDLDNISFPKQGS
Compound,inhibition [1],inhibition [2],inhibition [5],inhibition [6],IC50 [9],IC50 [10],IC50 [11],IC50 [12],other results
COc1ccc(C[C@H](NC(=O)[C@H](C)NC(=O)CN2CCOCC2)C(=O)N[C@@H](Cc2ccccc2)C(=O)[C@@]2(C)CO2)cc1,> 85%,> 85%,> 85%,,,,,,EC50 (Caco-2): 1.3 µM; EC50 (HCT-116): 0.11 µM; EC50 (Fibroblast): 0.16 µM; EC50 (PC-3): 0.33 µM; EC50 (Huh-7): 0.39 µM; EC50 (MCF7): 0.26 µM; EC50 (MDA-MB-231): 0.27 µM; inhibition [3]: > 85%; inhibition [4]: > 85%; EC50 (NCI-H727): 0.3 µM
CNC(=O)[C@H](C[C@@]1(O)C(=O)Nc2ccccc21)NC(=O)[C@H](C)NC(=O)[C@H](Cc1ccc(OCc2ccccc2)cc1)NC(=O)OC(C)(C)C,inactive,13%,10%,19%,,,,,inhibition [7]: 8%; inhibition [8]: inactive
C[C@H](NC(=O)[C@H](Cc1ccc(OCc2ccccc2)cc1)NC(=O)OC(C)(C)C)C(=O)N[C@@H](C[C@@]1(O)C(=O)Nc2ccccc21)C(=O)NCc1ccccc1,> 85%,inactive,> 85%,> 85%,7.3 µM,7 µM,34 µM,10.6 µM,
C[C@H](NC(=O)[C@H](Cc1ccc(OCc2ccccc2)cc1)NC(=O)OC(C)(C)C)C(=O)N[C@@H](C[C@]1(O)C(=O)Nc2ccccc21)C(=O)NCc1ccc(-c2ccccc2)cc1,> 85%,inactive,> 85%,,,,,13 µM,fold change (FC) [13]: 1.5; IC50 [14]: 19.7 µM; inhibition [3]: > 85%; inhibition [4]: > 85%; IC50 [15]: 28.7 µM
C[C@H](NC(=O)[C@@H](N)Cc1ccc(OCc2ccccc2)cc1)C(=O)N[C@@H](C[C@]1(O)C(=O)Nc2ccccc21)C(=O)NCc1ccccc1,> 85%,> 85%,> 85%,> 85%,13 µM,10.7 µM,27.2 µM,21.5 µM,
CNC(=O)[C@H](C[C@]1(O)C(=O)Nc2ccccc21)NC(=O)[C@H](C)NC(=O)[C@H](Cc1ccc(OCc2ccccc2)cc1)NC(=O)OC(C)(C)C,20%,36%,13%,> 85%,,,79 µM,,inhibition [7]: 24%
C[C@H](NC(=O)[C@H](Cc1ccc(O)cc1)NC(=O)OC(C)(C)C)C(=O)N[C@@H](C[C@]1(O)C(=O)Nc2ccccc21)C(=O)NCc1ccccc1,inactive,19%,12%,10%,34 µM,32 µM,,,
